# Experimental data as given in paper PMC5953009 (Chemical Science, 2015).
# Where two headings read alike, the source gives them in different places. Marks after values point to notes of the source that are not given here.
# Experiments:
# [1] = tested on: Pseudomonas aeruginosa strain PAO1 biofilms; experiment: Dispersal of already established biofilms; assay type: cell-based; conditions: 24 h
# In short: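 PAO1 inoculum (LB overnight, washed, OD600 1) grown as biofilm 24 h at 37 °C, static, without compound, in 0.25% nutrient broth. Wells washed twice, then 0.25% broth with sterile-filtered test compound added (50 μM or stated concentration). After a further 24 h at 37 °C static, wells washed twice and stained 2.5–3 h with 0.5 mM WST-8/20 μM phenazine ethosulfate. A450 read; value is concentration giving complete dispersal.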
# [2] = tested on: Pseudomonas aeruginosa PAO1; experiment: Broth microdilution method; assay type: cell-based; conditions: standard 2-fold dilution assay, full LB medium
# In short: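 Broth microdilution: 64 μM compound stocks in LB, sterile-filtered, diluted serially 1/2 in LB. PAO1 grown overnight in LB (37 °C, 180 rpm), diluted to OD600 0.022; 4 μL added to 150 μL sample (~5 × 10^5 CFU). Sterility, growth and polymyxin B (from 64 μg mL−1) controls. Incubated ~18 h at 37 °C, static. MTT (1 mg mL−1) added, 10 min RT. MIC = lowest concentration without visible growth by eye.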
# LecB = LecB (Pseudomonas aeruginosa, UniProt Q9HYN5); experiment: Isothermal titration calorimetry; assay type: binding
# Sequence of LecB (Q9HYN5 2-115 limits assumed): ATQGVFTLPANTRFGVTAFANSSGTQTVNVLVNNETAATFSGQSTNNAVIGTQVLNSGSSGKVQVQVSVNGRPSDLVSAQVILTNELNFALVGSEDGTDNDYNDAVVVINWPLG
# LecA = molecular target: T1, LecA (Pseudomonas aeruginosa, UniProt Q05097); experiment: Isothermal titration calorimetry; assay type: binding
# T1 sequence (Q05097 1-122): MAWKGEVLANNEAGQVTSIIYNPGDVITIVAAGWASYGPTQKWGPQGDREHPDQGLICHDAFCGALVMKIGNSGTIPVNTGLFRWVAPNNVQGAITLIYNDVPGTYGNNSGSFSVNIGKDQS
# [3] = tested on: Pseudomonas aeruginosa strain PAO1 biofilms; experiment: Biofilm inhibition; assay type: cell-based; conditions: 24 h growth, WST-8; compound alone
# In short: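 PAO1 grown overnight in LB at 37 °C with 180 rpm shaking, washed in 0.25% (w/v) nutrient broth and normalised to OD600 1. Inoculated into 0.25% nutrient broth no. 2 containing sterile-filtered test compound at varied concentrations. Incubated 24–25 h at 37 °C, static, humid. Wells washed twice with water, stained 2.5–3 h at 37 °C with 0.5 mM WST-8 plus 20 μM phenazine ethosulfate in 0.25% broth. Supernatant A450 read.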
# [4] = tested on: Pseudomonas aeruginosa strain PAO1; experiment: Bacterial cell viability in the supernatant of the biofilm inhibition assay; assay type: cell-based; conditions: CFU counts in the biofilm supernatant and growth test in full medium
# [5] = tested on: Pseudomonas aeruginosa PAO1; conditions: cited from earlier work
# [6] = ITC, 20 mM Tris, 100 mM NaCl, 100 μM CaCl2, pH 7.5, 25 °C
# [7] = ITC, 20 mM Tris, 100 mM NaCl, 100 μM CaCl2, pH 7.5, 25 °C, average of two runs
molecule,measurement,setting,value
(Ac-KKL)4(KFCxKI)2KHI [AcG2xK],Dispersal of already established biofilms,[1]; compound at 50 μM,100% dispersal
same,MIC (minimal inhibitory concentration),[2],>64 µM
"CC(=O)N[C@H]1C(O)O[C@H](CO)[C@@H](O[C@@H]2O[C@@H](C)[C@@H](O)[C@@H](O)[C@@H]2O)[C@@H]1O[C@@H]1O[C@H](CO)[C@H](O)[C@H](O)[C@H]1O (stereo partly shown) [Le^a, Lewis^a trisaccharide]",Kd,LecB; [6],213 ± 2 nM
same,ΔG,LecB; [6],–9.10 ± 0.02 kcal mol^–1
same,ΔH,LecB; [6],–8.35 ± 0.02 kcal mol^–1
same,–TΔS,LecB; [6],–0.74 ± 0.002 kcal mol^–1
same,n (stoichiometry of the binding),LecB; [7],1.08 ± 0.01
same,r.p./nsugar (relative potency per fucoside),LecB; KD(FucOCH3)/KD(ligand)/nFuc,2
"O=[N+]([O-])c1ccc(O[C@@H]2O[C@H](CO)[C@H](O)[C@H](O)[C@H]2O)cc1 [NPG, 4-nitrophenyl-β-D-galactopyranoside]",ΔH,LecA; [6],–10.6 ± 0.45 kcal mol^–1
same,–TΔS,LecA; [6],4.0 kcal mol^–1
same,n (stoichiometry of the binding),LecA; [7],0.91 ± 0.03
same,r.p./nGal (relative potency per galactoside),LecA; KD(GalAG0 or GalBG0)/KD(ligand)/nGal,0.2
NC[C@H]1O[C@H](O[C@H]2[C@H](O)[C@@H](O[C@H]3O[C@H](CO)[C@@H](O)[C@H](N)[C@H]3O)[C@H](N)C[C@@H]2N)[C@H](N)C[C@@H]1O [Tobramycin],MBIC (minimal biofilm inhibitory concentration),[3],0.5 µM
same,MBC (minimal bactericidal concentration under biofilm forming conditions),[4],0.5 µM
same,MBC (minimal bactericidal concentration under biofilm forming conditions),[4]; listed as tobramycin,bactericidal antibiofilm effect
same,Dispersal of already established biofilms,[1]; compound at 4 μM,100% dispersal @ 4 μM
same,MIC (minimal inhibitory concentration),[5],1 μg mL^–1 ^g
Polymyxin B,Dispersal of already established biofilms,[1]; compound at 10 μM,∼70% dispersal @ 10 μM
same,MIC (minimal inhibitory concentration),[5]; full medium,2 μg mL^–1 ^f
